# According to ChEMBL document CHEMBL1134599, “Design and synthesis of [(2,3-dichlorophenyl)piperazin-1-yl]alkylfluorenylcarboxamides as novel ligands selective for the dopamine D3 receptor subtype” (J Med Chem, 2001):
# pKi: −log10 of the molar value.
# Tests used:
# D(2) dopamine receptor = D(2) dopamine receptor (Homo sapiens, UniProt P14416); assay: Binding affinity at human dopamine receptor D2
# Summary of the method: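 Membranes from CHO cells expressing cloned D2 receptor (labelled primate in methods). Compounds tested at 0.1 nM–10 µM in duplicate with 0.1 nM [3H]YM-09151-2 and 40 µg membrane protein. Buffer was 50 mM Tris pH 7.4 with 120 mM NaCl, bacitracin and aprotinin. Incubated 2 h at room temperature, then filtered on PEI-treated GF/C. Nonspecific binding defined with 10 µM spiperone. IC50 converted to Ki by Cheng-Prusoff. 2–3 independent experiments.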
# D(3) dopamine receptor = D(3) dopamine receptor (Homo sapiens, UniProt P35462); assay: Binding affinity at dopamine receptor D3
# D(4) dopamine receptor = molecular target: T1, D(4) dopamine receptor (Homo sapiens, UniProt P21917); assay: Binding affinity at human dopamine receptor D4
# T1 sequence (P21917 whole entry): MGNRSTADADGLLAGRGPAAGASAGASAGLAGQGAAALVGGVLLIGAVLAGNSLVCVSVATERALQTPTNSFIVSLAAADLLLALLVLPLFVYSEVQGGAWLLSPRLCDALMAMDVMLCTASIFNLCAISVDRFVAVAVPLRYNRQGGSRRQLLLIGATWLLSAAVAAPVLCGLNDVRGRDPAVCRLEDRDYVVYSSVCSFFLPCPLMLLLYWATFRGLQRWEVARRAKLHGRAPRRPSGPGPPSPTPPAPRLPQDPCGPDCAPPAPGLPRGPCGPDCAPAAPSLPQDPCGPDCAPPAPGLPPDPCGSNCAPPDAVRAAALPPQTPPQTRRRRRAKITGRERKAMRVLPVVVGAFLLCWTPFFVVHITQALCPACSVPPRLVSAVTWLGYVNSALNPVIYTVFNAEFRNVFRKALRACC
# Summary of the method: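 Membranes from CHO cells expressing cloned human D4 receptor, prepared in HEPES buffer with protease inhibitors. Compounds tested at 0.1 nM–10 µM in duplicate with 0.1 nM [3H]YM-09151-2 and 40 µg protein, in 50 mM Tris pH 7.4 with 120 mM NaCl. Incubated 2 h at room temperature, then filtered and counted by scintillation. Nonspecific binding defined with 10 µM spiperone. Ki from IC50 by Cheng-Prusoff. 2–3 independent experiments.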
# [1] = Binding affinity at human dopamine receptor D2
# Chain of D(2) dopamine receptor (P14416 whole entry): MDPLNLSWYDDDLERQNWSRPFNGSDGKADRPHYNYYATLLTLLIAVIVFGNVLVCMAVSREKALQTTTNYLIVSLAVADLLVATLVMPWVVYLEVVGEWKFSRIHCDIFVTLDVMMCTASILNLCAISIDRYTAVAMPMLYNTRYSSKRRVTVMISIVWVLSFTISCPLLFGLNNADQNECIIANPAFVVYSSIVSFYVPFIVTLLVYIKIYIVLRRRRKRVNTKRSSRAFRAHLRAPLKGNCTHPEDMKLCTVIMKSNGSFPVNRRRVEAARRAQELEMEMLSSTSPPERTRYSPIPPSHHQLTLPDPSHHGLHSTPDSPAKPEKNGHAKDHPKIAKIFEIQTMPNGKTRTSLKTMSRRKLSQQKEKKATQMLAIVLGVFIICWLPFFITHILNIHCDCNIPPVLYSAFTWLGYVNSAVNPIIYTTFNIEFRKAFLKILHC
# Chain of D(3) dopamine receptor (P35462 whole entry): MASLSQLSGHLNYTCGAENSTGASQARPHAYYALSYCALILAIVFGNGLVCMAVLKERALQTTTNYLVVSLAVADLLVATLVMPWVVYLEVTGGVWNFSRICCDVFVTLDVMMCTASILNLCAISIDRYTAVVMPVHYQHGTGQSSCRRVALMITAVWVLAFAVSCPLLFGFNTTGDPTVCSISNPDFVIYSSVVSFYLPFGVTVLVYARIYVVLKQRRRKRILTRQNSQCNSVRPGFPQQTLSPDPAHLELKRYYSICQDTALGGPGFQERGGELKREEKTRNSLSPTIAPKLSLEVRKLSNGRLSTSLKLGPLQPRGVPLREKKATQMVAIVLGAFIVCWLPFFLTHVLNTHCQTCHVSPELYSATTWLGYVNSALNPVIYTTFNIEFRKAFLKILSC
Structure (SMILES),pKi (D(2) dopamine receptor),pKi (D(3) dopamine receptor),pKi (D(4) dopamine receptor),pKi [1]
Clc1cccc(C(OC2CC3CCC(C2)N3CCCc2ccccc2)c2ccccc2)c1 (stereo not given),7.23,7.14,6.65,
CCN(CC)CCOCCOC1(c2ccccc2)CCCC1,,5.21,,
Fc1ccc(C(OC2CC3CCC(C2)N3Cc2cc3ccccc3[nH]2)c2ccc(F)cc2)cc1 (stereo not given),6.66,7.27,6.76,
O=C(NCCCCN1CCN(c2cccc(Cl)c2Cl)CC1)c1ccc2c(c1)-c1ccccc1C2,6.66,8.85,< 5.30,
Fc1ccc(C(OCCOC2CC3CCC(C2)N3)c2ccc(F)cc2)cc1 (stereo not given),5.95,5.60,< 5.40,
Fc1ccc(C(OC2CC3CCC(C2)N3Cc2cccc3ccccc23)c2ccc(F)cc2)cc1 (stereo not given),6.42,6.95,6.92,
Fc1ccc(C(OC2CC3CCC(C2)N3Cc2ccccc2)c2ccc(F)cc2)cc1 (stereo not given),6.88,7.20,6.19,
Fc1ccc(C(O[C@H]2C[C@H]3CC[C@@H](C2)N3CCCCc2ccccc2)c2ccc(F)cc2)cc1,7.09,7.86,7.17,
Fc1ccc(C(OC2CC3CCC(C2)N3Cc2ccc(Cl)c(Cl)c2)c2ccc(F)cc2)cc1 (stereo not given),6.20,6.56,6.46,
CN1[C@@H]2CC[C@H]1C[C@@H](OC(c1ccc(Cl)cc1)c1ccc(Cl)cc1)C2,,6.66,,
CN1C2CCC1CC(OC(c1ccccc1)c1ccc(Cl)cc1)C2 (stereo not given),5.76,5.27,6.00,
CN1C2CCC1CC(OC1c3ccccc3Cc3ccccc31)C2 (stereo not given),6.17,6.71,6.27,
Fc1ccc(C(OCCN2C3CCC2CC(OC(c2ccc(F)cc2)c2ccc(F)cc2)C3)c2ccc(F)cc2)cc1 (stereo not given),6.03,6.67,6.06,
C=CCN1C2CCC1CC(OC(c1ccc(F)cc1)c1ccc(F)cc1)C2 (stereo not given),,6.89,,
O=C(NCCCCN1CCN(c2cccc(Cl)c2Cl)CC1)c1ccc2c(c1)-c1ccccc1-2,,,< 5.30,[…]
O=C(NCCCN1CCN(c2cccc(Cl)c2Cl)CC1)c1ccc2c(c1)Cc1ccccc1-2,5.59,6.96,6.46,
O=C1c2ccccc2C(=O)N1CCCCN1CCN(c2cccc(Cl)c2Cl)CC1,6.92,8.39,6.43,
CN1C2CCC1CC(OC(c1ccc(F)cc1)c1ccc(F)cc1)C2 (stereo not given) [DIFLUOROBENZTROPINE],,6.84,,

# The next lines start with the values.
pKi (D(2) dopamine receptor),pKi (D(3) dopamine receptor),pKi (D(4) dopamine receptor),pKi [1],Structure (SMILES)
5.77,6.77,6.49,,O=C(NCCCN1CCN(c2cccc(Cl)c2Cl)CC1)c1cccc2c1Cc1ccccc1-2
6.08,5.84,6.17,,O=C(NCCCN1CCN(c2ccccc2)CC1)c1ccc2c(c1)Cc1ccccc1-2
,< 5.30,,,C[C@@H]1CN(CCCN(c2ccccc2)c2ccccc2)C[C@H](C)N1CCCc1ccccc1
6.74,5.40,< 5.40,,OC1CCc2c(c3ccccc3n2CCCN2CCN(c3ccccc3)CC2)C1 (stereo not given)
,< 5.10,,,C[C@@H]1CN(CCCn2c3ccccc3c3ccccc32)C[C@H](C)N1C
6.33,6.37,6.10,,O=C(NCCCN1CCN(c2ccccc2)CC1)c1cccc2c1Cc1ccccc1-2
,< 5.40,,,Clc1ccccc1N1CCN(CCCn2c3ccccc3c3ccccc32)CC1
,< 5.40,,,C[C@@H]1CN(CCCn2c3ccccc3c3ccccc32)C[C@H](C)N1CCCc1ccccc1
7.05,8.85,5.73,,O=C(NCCCCN1CCN(c2cccc(Cl)c2Cl)CC1)c1cccc2c1-c1ccccc1C2=O
6.22,6.47,5.66,,O=C(NCCCN1CCN(c2ccccc2)CC1)C1c2ccccc2-c2ccccc21
7.96,8.11,6.98,,O=C1c2ccccc2C(=O)N1CCCCCN1CCN(c2cccc(Cl)c2Cl)CC1
8.00,7.72,6.41,,O=C(NCCCCN1CCN(c2cccc(Cl)c2Cl)CC1)C1c2ccccc2-c2ccccc21
6.29,7.44,5.40,,O=C(NCCCN1CCN(c2cccc(Cl)c2Cl)CC1)c1cccc2c1-c1ccccc1C2=O
,< 5.10,,,C[C@@H]1CN(CCCn2c3ccc(Br)cc3c3cc(Br)cc(Br)c32)C[C@@H](C)N1
,< 5.10,,,C[C@@H]1CN(CCCn2c3ccccc3c3cc(N)ccc32)C[C@H](C)N1
6.11,6.37,5.86,,O=C(NCCCN1CCN(c2ccccc2)CC1)c1cccc2c1-c1ccccc1C2=O
,< 5.10,,,O=C(NCC1c2ccccc2-c2ccccc21)C1CCNCC1
,< 5.10,,,C[C@@H]1CN(CCCN(c2ccccc2)c2ccccc2)C[C@H](C)N1
,5.62,,,c1ccc(N2CCN(CCCn3c4ccccc4c4ccccc43)CC2)cc1
8.30,7.55,6.28,,O=C(NCCCCCN1CCN(c2cccc(Cl)c2Cl)CC1)c1cccc2c1-c1ccccc1C2=O
6.38,7.62,5.94,,O=C(NCCCN1CCN(c2cccc(Cl)c2Cl)CC1)C1c2ccccc2-c2ccccc21
